Screening data deposited in PubChem BioAssay by The Scripps Research Institute Molecular Screening Center.
Shown are actives, neighbours in structure and some others; about 4.5% of the full set was active somewhere.
CHO parental Ca – counter-screen for OX1R antagonists: effect in parental CHO cells. parental CHO-K1, ATP-induced calcium, Fluo-8 fluorescence. inhibition, % at 5.6 µM. actives 0.63% (n = 330,000);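 active = inhibition above that plate's mean sample inhibition plus 3 SD, cut at about 26% in these data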
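Assay system: parental CHO cells; Read-out basis: percent inhibition of ATP-evoked calcium rise, normalized to controls; Benchmarks: ATP and no-ATP DMSO wells; Compound dosing: single nominal dose of 5.6 µM per compound; Signal: Fluo-8 calcium dye fluorescence; Also added: ATP as calcium-mobilizing challenge; Repeats: singlicate.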
TAAR1 agonist – human TAAR1 agonism | AID 624467 | activation, % at 3 µM | actives 0.99% (n = 360,000) | CHO RD-HGA16 TAAR1, Fluo-8 calcium fluorescence; vehicle wells 0%, saturating PEA agonist 100%;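 active = activation above the mean activation of all test compounds in the run plus 3 SD, cut at about 38% in these data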
Target sequence (Q96RJ0 whole entry, looked up): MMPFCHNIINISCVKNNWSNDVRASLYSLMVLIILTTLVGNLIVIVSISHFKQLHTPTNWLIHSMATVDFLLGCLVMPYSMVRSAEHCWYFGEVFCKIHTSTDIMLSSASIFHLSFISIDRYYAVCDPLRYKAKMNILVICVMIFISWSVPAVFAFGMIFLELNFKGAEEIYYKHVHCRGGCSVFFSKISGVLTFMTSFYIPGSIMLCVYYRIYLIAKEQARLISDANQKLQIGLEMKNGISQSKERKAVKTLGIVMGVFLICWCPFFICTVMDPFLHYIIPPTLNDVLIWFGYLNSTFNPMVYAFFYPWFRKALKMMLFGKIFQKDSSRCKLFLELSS
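Benchmarks: low control DMSO, high control PEA (EC100); System: CHO RD-HGA16 cells carrying human TAAR1 plus Gα16; Detection: Fluo-8 fluorescence, 5 s baseline then 140 s kinetic read; Schedule: 17-24 h plating, Fluo-8 75 min 37 °C, 30 min RT; Read-out basis: % activation from peak over basal fluorescence ratio, DMSO-to-PEA scaled.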
GPR7 antagonist – human neuropeptides B/W receptor 1 antagonism. P48145. GPR7-expressing cells, fluorescence antagonist assay. inhibition, % at 4.4 µM. actives 1.1% (n = 290,000); in the data active = inhibition above about 16%, passing the limit was not always enough;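 also: cells stimulated with the agonist NPW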
TAAR1 antagonist – human TAAR1 antagonism | inhibition, % at 3 µM | AID 624466 | CHO RD-HGA16 TAAR1, Fluo-8 calcium fluorescence, antagonist | actives 1.5% (n = 360,000) | Q96RJ0;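 active = inhibition above a per-plate cutoff, the mean inhibition of test compounds on that plate plus 3 SD, cut at about 49% in these data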
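Assay system: CHO-derived RD-HGA16 cells stably expressing human TAAR1 plus Gα16. Timing: 140 s kinetic read after compound, 140 s after agonist. Technique: kinetic Fluo-8 calcium fluorescence measurement. Measure: % inhibition of agonist calcium response.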
OX1R antag-1 – OX1R (human) antagonism; O43613; OX1R-expressing cells, FRET antagonist read-out; inhibition, % at 6.6 µM; actives 1.8% (n = 330,000); AID 485270; in the data active = inhibition mostly above about 38%, no sharp cut-off; inactive = mostly below about 40%
OX1R antag-2 – antagonists of human orexin 1 receptor; AID 434989; CHO/OX1R cells, Fluo-8 calcium fluorescence, orexin A; O43613; actives 0.43% (n = 330,000); inhibition, % at 5 µM;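 active = inhibition above its plate's threshold, mean inhibition of all tested compounds on the plate plus 3 SD, cut at about 37% in these data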
Hits are given with their value.

`COC(=O)Nc1ccc2c(c1)N(C(=O)CCN(C)C)c1ccccc1CC2` gave CHO parental Ca inactive, TAAR1 agonist inactive, GPR7 antagonist inactive, TAAR1 antagonist inactive, OX1R antag-1 inactive and OX1R antag-2 inactive.
Cn1c(N)c(-c2ccccc2)c2ccc([N+](=O)[O-])cc2c1=O was read as CHO parental Ca 43, TAAR1 agonist inactive, GPR7 antagonist inactive, TAAR1 antagonist inactive, OX1R antag-1 inactive and OX1R antag-2 53.
`C[C@@H]1ON(C)[C@H]2C[C@H]3c4[nH]c5c(-c6ccc(C(F)(F)F)cc6)cccc5c4CCN3C(=O)[C@@H]12` gave TAAR1 agonist inactive and TAAR1 antagonist inactive.
For CN(CC(=O)Nc1ccccc1Cl)C1CCS(=O)(=O)C1 (stereo unspecified) the results were CHO parental Ca inactive, TAAR1 agonist inactive, TAAR1 antagonist inactive, OX1R antag-1 inactive and OX1R antag-2 inactive.
`CCOc1ccc(C(C(=O)NCC2CCCO2)N(C(=O)c2snc(C(N)=O)c2N)c2ccccc2F)cc1` (stereo unspecified) gave CHO parental Ca inactive, TAAR1 agonist inactive, GPR7 antagonist inactive, TAAR1 antagonist inactive, OX1R antag-1 inactive and OX1R antag-2 inactive.
CC(=O)C(C)n1c(CN(C)Cc2ccccc2)nc2c1c(=O)n(C)c(=O)n2C (stereo unspecified) was read as CHO parental Ca inactive, TAAR1 agonist inactive, GPR7 antagonist inactive, TAAR1 antagonist inactive, OX1R antag-1 inactive and OX1R antag-2 inactive.
COc1ccc2ccccc2c1CNC(C)c1ccccc1 (stereo unspecified) was read as CHO parental Ca inactive, TAAR1 agonist inactive, GPR7 antagonist inactive, TAAR1 antagonist inactive, OX1R antag-1 inactive and OX1R antag-2 inactive.
CC(=O)Nc1ccc(S(=O)(=O)N2CCN(S(=O)(=O)N3CCCCCC3)CC2)cc1 was read as CHO parental Ca inactive, TAAR1 agonist inactive, GPR7 antagonist 19, TAAR1 antagonist inactive, OX1R antag-1 inactive and OX1R antag-2 inactive.
`COc1ccc(/C=N/Nc2ncnc(Cl)c2N)cc1OC` gave CHO parental Ca inactive, TAAR1 agonist inactive, GPR7 antagonist inactive, TAAR1 antagonist inactive, OX1R antag-1 56 and OX1R antag-2 inactive.
Screening Cc1ccc(CNC(=O)COC(=O)c2cc3c(s2)CCC(C)C3)cc1 (stereo unspecified) returned CHO parental Ca inactive, TAAR1 agonist inactive, GPR7 antagonist inactive, TAAR1 antagonist inactive, OX1R antag-1 inactive and OX1R antag-2 inactive.
For Cn1ncc([N+](=O)[O-])c1C(=O)N/N=C/c1cccc([N+](=O)[O-])c1 the results were CHO parental Ca inactive, TAAR1 agonist inactive, GPR7 antagonist inactive, TAAR1 antagonist inactive, OX1R antag-1 54 and OX1R antag-2 inactive.
`CCN(CC(=O)Nc1ccc(OC)cc1)C(=O)c1cc(-c2cccs2)nn1-c1ccccc1` gave CHO parental Ca inactive, TAAR1 agonist inactive, TAAR1 antagonist 62, OX1R antag-1 inactive and OX1R antag-2 inactive.
Screening O=C(NCCc1c[nH]c2ccccc12)c1c(Cl)nc2sccn12 returned CHO parental Ca inactive, TAAR1 agonist 39, GPR7 antagonist inactive, TAAR1 antagonist inactive, OX1R antag-1 inactive and OX1R antag-2 inactive.
`O=C(NCC(c1cccs1)N1CCOCC1)c1cc2ccccc2o1` (stereo unspecified) gave CHO parental Ca inactive, TAAR1 agonist inactive, GPR7 antagonist inactive, TAAR1 antagonist inactive, OX1R antag-1 inactive and OX1R antag-2 inactive.
`COc1ccc(C(=O)Nc2ccccc2C(=O)NC(Cc2c[nH]c3ccccc23)C(=O)O)cc1` (stereo unspecified) gave CHO parental Ca inactive, TAAR1 agonist inactive, GPR7 antagonist inactive, TAAR1 antagonist inactive, OX1R antag-1 68 and OX1R antag-2 inactive.
Screening COc1ccc(CNC(=O)Nc2ccc(C)cc2)cc1 returned CHO parental Ca 37, TAAR1 agonist inactive, GPR7 antagonist inactive, TAAR1 antagonist inactive, OX1R antag-1 inactive and OX1R antag-2 inactive.
Screening CC(NC(=O)COC(=O)/C(=C/c1cccs1)c1cccs1)c1ccccc1 (stereo unspecified) returned CHO parental Ca inactive, TAAR1 agonist inactive, GPR7 antagonist inactive, TAAR1 antagonist 52, OX1R antag-1 inactive and OX1R antag-2 inactive.
`CC(C)C[C@@H](CN1CCC[C@H]1CN1C(=O)C(=O)NC[C@@H]1Cc1ccc(O)cc1)N1C[C@H](Cc2ccc(O)cc2)N(CCc2ccccc2)C(=O)C1=O` gave TAAR1 agonist inactive and TAAR1 antagonist inactive.
